Results as given in ChEMBL document CHEMBL1158957, “Scopadulciol, an inhibitor of gastric H+, K(+)-ATPase from Scoparia dulcis, and its structure-activity relationships” (J Nat Prod, 1991).
Where “and” joins values, the source holds several entries; their conditions need not be identical. Equal entries are not always repeated.

Key:
Sus scrofa [1] = organism: Sus scrofa; assay: Inhibition of H+/K+ ATPase in pig stomach at 10 uM; type: tissue-based
Method in brief: (§1)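 Enzyme from hog fundic mucosa: vesicles were isolated by differential and sucrose/Ficoll gradient centrifugation, lyophilized, resuspended in water, kept at -80° and used within 2–3 weeks. The 1 ml assay held 10 µg vesicle protein, 3 mM MgSO₄, 3 mM ATP and 40 mM Tris/HCl pH 7.4, ±15 mM KCl. Inorganic phosphate was the read-out, and H⁺,K⁺-ATPase activity was taken as the K⁺-dependent difference.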

Sus scrofa [2] = organism: Sus scrofa; assay: Inhibition of H+/K+ ATPase in pig stomach at 1 uM; type: tissue-based; method in brief: as §1
Sus scrofa [3] = organism: Sus scrofa; assay: Inhibition of H+/K+ ATPase in pig stomach at 100 uM; type: tissue-based; method in brief: as §1
[4] = Inhibition of H+/K+ ATPase in pig stomach; type: tissue-based, Sus scrofa; method in brief: as §1

Compound | inhibition (Sus scrofa [1]) | inhibition (Sus scrofa [2]) | inhibition (Sus scrofa [3]) | IC50 [4] [nM]
C[C@]12CC[C@]3(C1)[C@@H](C[C@@H](OC(=O)c1ccccc1)[C@H]1[C@](C)(C(=O)O)CCC[C@@]13C)C[C@@H]2O | 12% | 1% | 72% | 
C[C@]12CC[C@]3(C1)[C@H](CC2=O)C[C@@H](OC(=O)c1ccccc1)[C@H]1[C@@](CO)(C(=O)O)CCC[C@@]13C |  |  | 24% | 
C[C@]12CC[C@]3(C1)[C@H](CC2=O)C[C@@H](OC(=O)c1ccccc1)[C@H]1[C@](C)(C(=O)O)CCC[C@@]13C | 21% and 14% | 7% and -0% | 62% and 64% | 
C[C@@]12CC[C@]3(C1)[C@H](CC2=O)C[C@@H](OC(=O)c1ccccc1)[C@H]1[C@](C)(CO)CCC[C@@]13C | 21% | -1% | 45% | 
COC(=O)[C@]1(C)CCC[C@@]2(C)[C@H]1[C@H](OC(=O)c1ccccc1)C[C@H]1CC(=O)[C@@]3(C)CC[C@]12C3 | 74% | 36% | 81% | 3000
C[C@]12CC[C@]3(C1)[C@@H](C[C@@H](O)[C@H]1[C@](C)(C(=O)O)CCC[C@@]13C)C[C@@H]2O |  |  | 8% | 
C[C@]12CC[C@]3(C1)[C@@H](CC(=O)[C@H]1[C@](C)(C(=O)O)CCC[C@@]13C)CC2=O | 1% | -1% | 12% | 
COC(=O)[C@]1(C)CCC[C@@]2(C)[C@H]1[C@H](O)C[C@H]1CC(=O)[C@@]3(C)CC[C@]12C3 | 4% | -5% | 52% | 
COC(=O)[C@]1(C)CCC[C@@]2(C)[C@H]1[C@H](OC(=O)c1ccccc1)C[C@H]1C/C(=N\O)[C@@]3(C)CC[C@]12C3 | 67% | 24% | 75% | 
C[C@]12CC[C@]3(C1)[C@H](C[C@H]2O)C[C@@H](OC(=O)c1ccccc1)[C@H]1[C@](C)(C(=O)O)CCC[C@@]13C | 3% | -4% | 30% | 
C[C@]12CC[C@]3(C1)[C@H](C/C2=N\O)C[C@@H](OC(=O)c1ccccc1)[C@H]1[C@](C)(C(=O)O)CCC[C@@]13C | 26% | 11% | 80% | 

Further lines, results first:

inhibition (Sus scrofa [1]) | inhibition (Sus scrofa [2]) | inhibition (Sus scrofa [3]) | IC50 [4] [nM] | Compound
13% | 2% | 21% |  | CC(=O)O[C@H]1C[C@@H]2C[C@@H](O)[C@H]3[C@](C)(C(=O)O)CCC[C@]3(C)[C@]23CC[C@@]1(C)C3
71% | 40% | 72% |  | CC(=O)OC[C@]1(C)CCC[C@@]2(C)[C@H]1[C@H](OC(=O)c1ccccc1)C[C@H]1CC(=O)[C@@]3(C)CC[C@]12C3
59% | 12% | 64% |  | COC(=O)[C@]1(C)CCC[C@@]2(C)[C@H]1[C@H](OC(=O)c1ccccc1)C[C@H]1C[C@@H](O)[C@@]3(C)CC[C@]12C3
64% | 10% | 68% |  | COC(=O)[C@]1(C)CCC[C@@]2(C)[C@H]1[C@H](OC(=O)c1ccccc1)C[C@H]1C[C@H](O)[C@@]3(C)CC[C@]12C3
58% | 35% | 61% | 3000 | COC(=O)[C@]1(C)CCC[C@@]2(C)[C@H]1[C@H](OC(=O)c1ccccc1)C[C@H]1C[C@@H](OC(C)=O)[C@@]3(C)CC[C@]12C3
-3% |  | 7% |  | C[C@]12CC[C@]3(C1)[C@@H](C[C@@H](O)[C@H]1[C@](C)(CO)CCC[C@@]13C)C[C@H]2O
33% | -2% | 62% |  | CC(=O)OC[C@]1(C)CCC[C@@]2(C)[C@H]1[C@H](O)C[C@H]1C[C@@H](OC(C)=O)[C@@]3(C)CC[C@]12C3
38% | 7% | 98% |  | CC(=O)O[C@@H]1C[C@@H]2C[C@@H](OC(=O)c3ccccc3)[C@H]3[C@](C)(C(=O)O)CCC[C@]3(C)[C@]23CC[C@@]1(C)C3
5% | -2% | 22% |  | COC(=O)[C@]1(C)CCC[C@@]2(C)[C@H]1[C@H](O)C[C@H]1C[C@H](O)[C@@]3(C)CC[C@]12C3
40% | 5% | 79% |  | CC(=O)OC[C@]1(C)CCC[C@@]2(C)[C@H]1[C@H](O)C[C@H]1C[C@H](OC(C)=O)[C@@]3(C)CC[C@]12C3
18% | 13% | 57% |  | CC(=O)OC[C@]1(C)CCC[C@@]2(C)[C@H]1[C@H](OC(C)=O)C[C@H]1C[C@H](OC(C)=O)[C@@]3(C)CC[C@]12C3
21% | 3% | 94% |  | CC(=O)O[C@H]1C[C@@H]2C[C@@H](OC(=O)c3ccccc3)[C@H]3[C@](C)(C(=O)O)CCC[C@]3(C)[C@]23CC[C@@]1(C)C3
 |  | 24% |  | C[C@]12CC[C@]3(C1)[C@@H](C[C@@H](O)[C@H]1[C@](C)(CO)CCC[C@@]13C)C[C@@H]2O
61% | 49% | 62% |  | COC(=O)[C@]1(C)CCC[C@@]2(C)[C@H]1[C@H](OC(=O)c1ccccc1)C[C@H]1C[C@H](OC(C)=O)[C@@]3(C)CC[C@]12C3
7% | 1% | 33% |  | CC(=O)O[C@@H]1C[C@H]2CC(=O)[C@@]3(C)CC[C@@]2(C3)[C@@]2(C)CCC[C@@](C)(C(=O)O)[C@H]12
